Assay results of several laboratories.
Protocols differ between the studies behind these lines.
Target: Mitogen-activated protein kinase 11 (MAPK11, Homo sapiens, UniProt Q15759)
Technique: competition with immobilised ligand

C=CC(=O)N1CCC(C(=O)NCC(=O)N2CCN(c3nc(-c4cnc(N)nc4C(F)F)nc(N4CCOCC4)n3)CC2)CC1  remaining binding (binding; 1 µM): 89%
O=C(c1ccc(Nc2ncc(Cl)c(-c3ccc(Cl)s3)n2)cc1)N1CCC(N2CCCC2)CC1  remaining binding (binding; 1 µM): 73%
Cc1cnn2ncc(-c3ccnc(N(C)C)n3)c2c1  remaining binding (binding; 1 µM): 100%
CC(=O)N1CCC(c2ccc(C(=O)NC3=NCCN3)cc2C(F)(F)F)CC1  remaining binding (cell-free assay; 1 µM): 98%
C[C@@H]1CN(c2ccc3ncc(-c4ccc5[nH]nc(C6CC6)c5c4)n3n2)C[C@H](C)O1  remaining binding (binding; 50 nM): 100%
CCN1CCN(Cc2ccc(C(=O)Nc3ccc(C)c(Oc4ccc5c(c4)CC(=O)N5)c3)cc2C(F)(F)F)CC1  remaining binding (binding; 1 µM): 7%
COc1cnc(Nc2cccc(S(N)(=O)=O)c2)nc1N1CCN(c2ccccc2)CC1  remaining binding (binding; 1 µM): 100%
CC(C)(C)c1ccc(-c2nc(CBr)nn2-c2cccc(O)c2)cc1  remaining binding (cell-free assay; 10 µM): 99%
FC(F)(F)Oc1cccc(-c2cnc3ccc(-c4ccncc4)nn23)c1  remaining binding (cell-free assay; 5 µM): 89%
COc1cc(-c2cn(C3CCc4ccccc4N(CC(F)(F)F)C3=O)nn2)ccc1-n1ccc(C)n1 (stereo not shown)  remaining binding (cell-free assay; 1 µM): 82%
O=C(Nc1c[nH]nc1C(=O)NC1CCNCC1)c1cc(F)cc(F)c1  remaining binding (binding; 1 µM): 97%
C[C@H]1CCN(c2nccc(-c3cnn4ncccc34)n2)C1  remaining binding (binding; 1 µM): 55%
CN(C)c1ncnc(-c2ccc3nc(Nc4cc(CN5CCN(C(=O)CC(F)(F)F)CC5)ccn4)[nH]c3c2)c1Cl  remaining binding (cell-free assay; 1 µM): 97%
O=C(c1ccc(Nc2nccc(-c3cc4ccccc4s3)n2)cc1)N1CCC(N2CCCC2)CC1  remaining binding (binding; 1 µM): 95%
c1cncc(-c2cccc(Nc3nccc(NC4CCCCC4)n3)c2)c1  remaining binding (binding; 10 µM): 89%
CCS(=O)(=O)c1cc2cc(C[C@](O)(CC(C)(C)c3ccc(F)cc3C(N)=O)C(F)(F)F)[nH]c2cn1  remaining binding (cell-free assay; 1 µM): 100%
c1cnn2ncc(-c3ccnc(N4CCC45COC5)n3)c2c1  remaining binding (binding; 1 µM): 100%
C[C@@H](c1ccc(-n2cnc3c(N)ncnc32)cc1)N1CCc2nn(C)c(Cc3ccccc3)c2C1=O  remaining binding (binding; 0.1 µM): 92%
CSc1cccnc1N1CCN(Cc2nc3ccccc3[nH]2)CC1  remaining binding (cell-free assay; 1 µM): 100%
N[C@@H]1CCN(c2nccc(-c3cnn4ncccc34)n2)C1  remaining binding (binding; 1 µM): 100%
NS(=O)(=O)c1cc(NC(=O)C2(c3ccccc3Cl)CC2)ccc1Oc1cccc(Cl)c1  remaining binding (cell-free assay; 1 µM): 68%
COc1ccnn2ncc(-c3ccnc(N(C)C)n3)c12  remaining binding (binding; 1 µM): 92%
